Laboratory results published in ChEMBL document CHEMBL4265871, “Novel alkylated azoles as potent antifungals” (Eur J Med Chem, 2017).
≈ marks a conversion by molar mass, not a printed value.

Columns and labels:
Candida albicans [1] = test: Antifungal activity against ITC and FLC-resistant Candida albicans ATCC MYA-90819 incubated for 48 hrs by modified CLSI M27-A3 protocol based method; type: functional; conditions: ATCC MYA-90819, 48 h
Candida albicans [2] = test: Effect on sterol composition in Candida albicans ATCC 64124 assessed as unknown sterol level at 1.95 ug/mL incubated for 10 mins by LC-MS analysis (reference value: 2.67 to 6.98%)
[3] = Hemolytic activity in mouse erythrocytes assessed as hemolysis level at 1.95 ug/ml incubated for 1 hr at 37 degC; type: ADME, cell-based, Erythrocyte; conditions: read-out: Activity
In short: (§1)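 Mouse erythrocytes incubated 1 h at 37 °C with test agents over 1.95 to 125 µg/mL. Percent lysis is read for each concentration.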

Candida albicans [4] = test: Effect on sterol composition in Candida albicans ATCC 64124 assessed as eburicol level at 1.95 ug/mL incubated for 10 mins by LC-MS analysis (reference value: 6.28%)
Candida albicans [5] = test: Effect on sterol composition in Candida albicans ATCC 10231 assessed as unknown sterol level at 0.125 ug/mL incubated for 10 mins by GC-MS analysis (reference value: 1.88 to 2.78%)
Candida albicans [6] = test: Effect on sterol composition in Candida albicans ATCC 10231 assessed as ergosterol level at 0.125 ug/mL incubated for 10 mins by GC-MS analysis (reference value: 91.15%)
Candida parapsilosis = test: Antifungal activity against Candida parapsilosis ATCC 22019 incubated for 48 hrs by modified CLSI M27-A3 protocol based method; type: functional; conditions: Lodderomyces parapsilosis, ATCC 22019, 48 h
In short: (§2)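 For C. albicans ATCC 10231, C. krusei ATCC 6258 and C. parapsilosis ATCC 22019, MIC-0 was read, meaning complete growth inhibition. For azole controls, MIC-2 (50% growth inhibition) was reported instead. Caspofungin and voriconazole were tested here; other controls came from earlier work.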

[7] = Hemolytic activity in mouse erythrocytes assessed as hemolysis level at 7.8 ug/ml incubated for 1 hr at 37 degC; type: ADME, cell-based, Erythrocyte; conditions: read-out: Activity; in short: as §1
[8] = Toxicity in human A549 cells assessed as reduction in cell viability incubated for 24 hrs by resazurin dye based assay
In short: (§3)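 Toxicity tested in the nucleated lines A549 and BEAS-2B to give EC50 values. Selectivity index is EC50 against the mammalian line divided by the MIC against a given fungal strain.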

Candida albicans [9] = test: Antifungal activity against Candida albicans ATCC 64124 incubated for 48 hrs by modified CLSI M27-A3 protocol based method; type: functional; conditions: ATCC 64124, 48 h
[10] = Toxicity in human BEAS2B cells assessed as reduction in cell viability incubated for 24 hrs by resazurin dye based assay; conditions: BEAS-2B cells; in short: as §3
Candida albicans [11] = test: Effect on sterol composition in Candida albicans ATCC 10231 assessed as lanosterol level at 0.125 ug/mL incubated for 10 mins by GC-MS analysis (reference value: 4.17%)
[12] = Hemolytic activity in mouse erythrocytes assessed as hemolysis level at 3.9 ug/ml incubated for 1 hr at 37 degC; type: ADME, cell-based, Erythrocyte; conditions: read-out: Activity; in short: as §1
Pichia kudriavzevii = test: Antifungal activity against Candida krusei ATCC 6258 incubated for 48 hrs by modified CLSI M27-A3 protocol based method; type: functional; conditions: ATCC 6258, 48 h; in short: as §2
Candida albicans [13] = test: Antifungal activity against ITC and FLC-susceptible Candida albicans ATCC MYA-2876 incubated for 48 hrs by modified CLSI M27-A3 protocol based method; type: functional; conditions: ATCC MYA-2876, 48 h
In short: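 Because these Candida strains show trailing growth, MIC-2 was read, meaning 50% growth inhibition. Caspofungin and voriconazole were tested here; other controls came from earlier work.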

Nakaseomyces glabratus = test: Antifungal activity against Candida glabrata ATCC 2001 incubated for 48 hrs by modified CLSI M27-A3 protocol based method; type: functional; conditions: ATCC 2001, 48 h
[14] = Hemolytic activity in mouse erythrocytes assessed as hemolysis level at 125 ug/ml incubated for 1 hr at 37 degC; type: ADME, cell-based, Erythrocyte; conditions: read-out: Activity; in short: as §1
[15] = Hemolytic activity in mouse erythrocytes assessed as hemolysis level at 15.6 ug/ml incubated for 1 hr at 37 degC; type: ADME, cell-based, Erythrocyte; conditions: read-out: Activity; in short: as §1
in vitro = conditions: mouse, mouse erythrocytes
Candida albicans [16] = test: Antifungal activity against ITC and FLC-susceptible Candida albicans ATCC MYA-2310 incubated for 48 hrs by modified CLSI M27-A3 protocol based method; type: functional; conditions: ATCC MYA-2310, 48 h
[17] = Hemolytic activity in mouse erythrocytes assessed as hemolysis level at 31.3 ug/ml incubated for 1 hr at 37 degC; type: ADME, cell-based, Erythrocyte; conditions: read-out: Activity; in short: as §1
Candida albicans [18] = test: Effect on sterol composition in Candida albicans ATCC 64124 assessed as lanosterol level at 1.95 ug/mL incubated for 10 mins by LC-MS analysis (reference value: 29.38%)
Candida albicans [19] = test: Effect on sterol composition in Candida albicans ATCC 64124 assessed as ergosterol level at 1.95 ug/mL incubated for 10 mins by LC-MS analysis (reference value: 54.72%)

OC(Cn1cncn1)(Cn1cncn1)c1ccc(F)cc1F [FLUCONAZOLE]
MIC50 (Candida albicans [1]): > 408 µM
Activity (Candida albicans [2]): 0.02 - 9.75%
hemolysis at 1 h, 1.95 ug/ml [3]: 0%
Activity (Candida albicans [4]): 11.61%
Activity (Candida albicans [5]): 1.12 - 1.25%
Activity (Candida albicans [6]): 93.79%
MIC50 (Candida parapsilosis): 6.4 µM (≈ 1.96 µg/mL)
hemolysis at 1 h, 7.8 ug/ml [7]: 0%
EC50 at 24 h [8]: > 62.5 µg/mL
MIC50 (Candida albicans [9]): > 408 µM
EC50 at 24 h [10]: > 62.5 µg/mL
Activity (Candida albicans [11]): 3.81%
hemolysis at 1 h, 3.9 ug/ml [12]: 0%
MIC50 (Pichia kudriavzevii): > 102 µM
MIC50 (Candida albicans [13]): 50.9 µM (≈ 15.6 µg/mL)
MIC50 (Nakaseomyces glabratus): > 102 µM
hemolysis at 1 h, 125 ug/ml [14]: 13.4%
hemolysis at 1 h, 15.6 ug/ml [15]: 0%
hemolysis at 1 h, 62.5 ug/ml (in vitro): 2.7%
MIC50 (Candida albicans [16]): > 408 µM
hemolysis at 1 h, 31.3 ug/ml [17]: 7.5%
Activity (Candida albicans [18]): 30.59%
Activity (Candida albicans [19]): 48.03%
